Substitutions are numbered along the chain they refer to. Read-outs that look alike come from different tables or passages of the source.

One test addresses T1, PfCRT 7G8+C350R (Plasmodium falciparum, UniProt W7FI62, C350R).
T1 sequence (W7FI62 1-424 C350R): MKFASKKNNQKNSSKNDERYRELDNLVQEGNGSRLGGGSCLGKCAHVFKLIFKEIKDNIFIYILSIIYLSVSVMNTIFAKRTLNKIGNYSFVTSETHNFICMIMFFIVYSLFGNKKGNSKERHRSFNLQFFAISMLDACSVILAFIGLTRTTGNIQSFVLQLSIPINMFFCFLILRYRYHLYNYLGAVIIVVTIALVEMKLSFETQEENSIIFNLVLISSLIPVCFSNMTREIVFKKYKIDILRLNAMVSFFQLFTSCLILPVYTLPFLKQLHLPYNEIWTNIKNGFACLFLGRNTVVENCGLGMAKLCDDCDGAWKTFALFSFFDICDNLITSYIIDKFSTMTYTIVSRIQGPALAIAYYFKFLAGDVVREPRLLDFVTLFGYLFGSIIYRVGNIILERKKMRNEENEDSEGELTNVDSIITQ
Description: Transport. It is filed as biochemical. As to conditions: for 1-min uptake, transport in proteoliposomes: 100 nM [3H]-drug, inwardly-directed pH gradient; for Vmax, transport in proteoliposomes: initial rates over 3 s, Michaelis-Menten fit; for transport activity (in words): proteoliposomes.

For test [1], the system named is P. falciparum Dd2^Dd2 parasite line. Description: Parasite drug susceptibility assay. It is filed as cell-based, Plasmodium falciparum. As to conditions: Plasmodium falciparum, DD2, 72 h. Summed up:
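Asynchronous asexual blood-stage parasites were seeded at 0.3% parasitemia and 1% hematocrit into 2-fold, 10-point test compound dilutions. Incubation was 72 h at 37°C under 5% O2/5% CO2/90% N2. Final parasitemia was read by flow cytometry. IC50 came from nonlinear regression, 4 independent assays in duplicate, with two-tailed Mann-Whitney U tests.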

For another test, the target named is T2, PfCRT WT (3D7) (Plasmodium falciparum, UniProt Q9N623).
T2 sequence (Q9N623 1-424): T1 sequence (W7FI62 1-424 C350R) with S72C, T76K, S220A, D326N, R350C, L356I
Description: Equilibrium dialysis binding, PfCRT variant in nanodiscs. As to conditions: for Bmax, binding at pH 5.5 / Bmax, binding at pH 7.5: equilibrium dialysis. Summed up:
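Saturation binding of [3H]-CQ (1 Ci/mmol) or [3H]-PPQ (2.5 Ci/mmol) by equilibrium dialysis (12,000–14,000 MWCO) with 4.2 pmol PfCRT in POPG/MSP1D1 nanodiscs (BacMam, HEK293S GnTi- cells). Kd came from global non-linear regression, N=3.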
For orientation: In equilibrium dialysis only unbound substance equilibrates across the membrane.

In another test the target is T3, PfCRT 7G8+F145I (Plasmodium falciparum, UniProt W7FI62, F145I).
T3 sequence (W7FI62 1-424 F145I): T1 sequence (W7FI62 1-424 C350R) with F145I, R350C
Description: Equilibrium dialysis binding, PfCRT variant in nanodiscs. As to conditions: for Bmax, binding at pH 5.5 / Bmax, binding at pH 7.5: equilibrium dialysis.

Another test has as its target T4, PfCRT 7G8 (Plasmodium falciparum, UniProt W7FI62).
T4 sequence (W7FI62 1-424): T1 sequence (W7FI62 1-424 C350R) with R350C
It is filed as biochemical. To be noted: for transport activity (in words): proteoliposomes.

Test [2] relates to P. falciparum 7G8^7G8+F145I parasite line. Kind of test: [3H]-drug accumulation assay in cultured parasites. It is filed as cell-based, Plasmodium falciparum. As to conditions: 60 min, trophozoites. An outline of the steps:
(§1)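 Sorbitol-synchronized early trophozoites (24–26 h) were magnet-purified and resuspended in bicarbonate-free RPMI 1640 (25 mM HEPES, 10 mM glucose, 0.2 mM hypoxanthine, pH 7.4), counted by hemocytometer. They were mixed with an equal volume of radiolabelled drug (10 nM [3H]-CQ before mixing) for 1 h at 37°C, spun through dibutyl phthalate, then scintillation counted. CAR was internal/external drug, corrected for uninfected erythrocytes, per 10^6 cells at 75 fl; 4–6 assays in duplicate.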

Test [3] concerns P. falciparum 7G8^7G8 parasite line. Kind of test: [3H]-drug accumulation assay in cultured parasites. It is filed as cell-based, Plasmodium falciparum. As to conditions: 60 min, trophozoites. Summed up:
as §1

Test [4] is described as follows: Uptake in control liposomes. The test is classed as biochemical. As to conditions: 100 nM [3H]-drug, liposomes without PfCRT. An outline of the steps: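 Control liposomes lack PfCRT and are loaded with 100 mM KPi, pH 7.5, and 2 mM β-mercaptoethanol. They are diluted into 100 mM Tris/Mes, pH 5.5, with 100 nM [3H]-CQ (5.45 Ci/mmol) or [3H]-PPQ (15 Ci/mmol) for 1 min. Non-specific filter binding, measured as mock uptake without liposomes, is subtracted. Data come from 2 independent experiments, each with 4 technical replicates.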

Where [5] appears, read: binding at pH 5.5, equilibrium dialysis, pH 5.5.
The mark [6] stands for this setting: binding at pH 7.5, equilibrium dialysis, pH 7.5.

In general, IC50 refers to the point on the concentration scale where inhibition reaches its midpoint. Low values mean greater potency, high ones weaker potency. As a reminder, the Kd is the constant that tells how readily two partners part at equilibrium. Low values mean higher affinity, high ones lower affinity. Turning to `CCN(CC)CCCC(C)Nc1ccnc2cc(Cl)ccc12` (stereo not drawn) [CQ, chloroquine], the “1-min uptake, transport in proteoliposomes” value on PfCRT 7G8+C350R worked out at 0.80 ± 0.21 nmol/mg; on PfCRT 7G8 (100 nM [3H]-drug, 1 min, inwardly-directed pH gradient), 3.14 ± 0.50 nmol/mg. The “Vmax, transport in proteoliposomes” value turned out to be 17.97 ± 0.87 nmol/mg/min at PfCRT 7G8+C350R and 92.2 ± 4.9 nmol/mg/min on PfCRT 7G8 (initial rates over 3 s, Michaelis-Menten fit). For the same compound, the “transport activity (in words)” value was “reduced uptake” on PfCRT 7G8+C350R and “robust transport activity” at PfCRT 7G8. In addition, half-maximal inhibition in test [1] (IC50) was put at 143 ± 21.8 nM. Also, the Kd was found to be 280 ± 40 nM on PfCRT WT (3D7), 240 ± 60 nM at PfCRT 7G8+F145I (setting [5]) and 290 ± 50 nM at PfCRT 7G8+F145I (setting [6]). Moreover, the “Bmax, binding at pH 5.5” value at PfCRT WT (3D7) came to 0.40 ± 0.02 mol CQ/mol PfCRT; at PfCRT 7G8+F145I (pH 5.5), 0.39 ± 0.03 mol CQ/mol PfCRT. Further, the “Bmax, binding at pH 7.5” value is reported as 0.42 ± 0.02 mol CQ/mol PfCRT on PfCRT WT (3D7) and 0.43 ± 0.02 mol CQ/mol PfCRT at PfCRT 7G8+F145I (pH 7.5). In addition, the “catalytic turnover number (kcat)” value at PfCRT 7G8 (from Vmax, assuming full activity of reconstituted PfCRT 7G8) is ~ 0.2 s^−1. On PfCRT 7G8 (pH gradient 5.5–7.5 and membrane potential (valinomycin)), the “time course of uptake (in words)” value is reported as “maximal within one minute”. Also, the figures for the “[3H]-CQ CAR (cellular accumulation ratio)” value in test [2] (5 nM [3H]-CQ) and in test [3] (5 nM [3H]-CQ) were 388.4 ± 38.9 and 14.5 ± 3.7, respectively. For the same compound, the “1-min uptake in control liposomes” value in test [4] stood at 0.12 ± 0.02 nmol/mg.

`Clc1ccc2c(N3CCN(CCCN4CCN(c5ccnc6cc(Cl)ccc56)CC4)CC3)ccnc2c1` [PPQ, piperaquine]: the “1-min uptake, transport in proteoliposomes” value at PfCRT 7G8+C350R was determined as 0.82 ± 0.07 nmol/mg. The “Vmax, transport in proteoliposomes” value on PfCRT 7G8+C350R was found to be 153.00 ± 3.10 nmol/mg/min. In addition, the “transport activity (in words)” value on PfCRT 7G8+C350R was “substantially increased”; on PfCRT 7G8, “Minimal”; on PfCRT 7G8 (listed as [^3H]-PPQ), “no detectable”. In test [1], this compound had an IC50 of 18.3 ± 1.9 nM. Further, the Kd was 260 ± 40 nM on PfCRT WT (3D7), 220 ± 30 nM on PfCRT 7G8+F145I (setting [5]) and 260 ± 30 nM on PfCRT 7G8+F145I (setting [6]). The “Bmax, binding at pH 5.5” value at PfCRT WT (3D7) is reported as 0.38 ± 0.02 mol CQ/mol PfCRT; on PfCRT 7G8+F145I (pH 5.5), 0.38 ± 0.01 mol CQ/mol PfCRT. Also, the results for the “Bmax, binding at pH 7.5” value on PfCRT WT (3D7) and at PfCRT 7G8+F145I (pH 7.5) were 0.40 ± 0.02 mol CQ/mol PfCRT and 0.42 ± 0.01 mol CQ/mol PfCRT, respectively. At PfCRT 7G8+F145I (pH 5.5), the “fold increase in Kd compared with 7G8 parental isoform” value is recorded as ~ 2 fold. Besides, the “[3H]-PPQ CAR (cellular accumulation ratio)” value in test [2] (20 nM [3H]-PPQ) turned out to be 1125.6 ± 59.6; in test [3] (20 nM [3H]-PPQ), 1943.9 ± 82.2. Also, the “1-min uptake in control liposomes” value in test [4] worked out at 0.09 ± 0.01 nmol/mg.
